The text below walks through data of ChEMBL document CHEMBL4387720, “Lead generation of 1,2-dithiolanes as exon 19 and exon 21 mutant EGFR tyrosine kinase inhibitors” (Bioorg Med Chem Lett, 2019).

Series [1] deals with T1, Epidermal growth factor receptor (Homo sapiens, UniProt P00533). Kind of series: Inhibition of probe binding to wild type EGFR (unknown origin) using rabbit reticulate lysate system after 1 hr by luminescence assay.
A further series deals with A549. Kind of series: cells. The conditions noted are these: Homo sapiens, A549, 48 h. Type of series: functional.
Series [2] has as its system NCI-H460. Kind of series: cells. It is filed as functional. The following applies: Homo sapiens, NCI-H460, 48 h.
For another series, the system named is NCI-H322M. Kind of series: Cytotoxicity against human NCI-H322M cells assessed as reduction in measured protein incubated for 48 hrs by SRB assay. The conditions noted are these: read-out: LC50 (the source's name). It is filed as functional. The essentials: (§1)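 Tested in the NCI-60 panel with a five-dose response curve, each value the mean of 2 experiments.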

Series [3] deals with NCI-H460. Kind of series: Cytotoxicity against human NCI-H460 cells assessed as reduction in measured protein incubated for 48 hrs by SRB assay. It is filed as functional. The following applies: NCI-H460, 48 h, read-out: LC50 (the source's name). An outline of the steps: as §1
Series [4] deals with MOLT-4. Kind of series: Cytotoxicity against human MOLT4 cells assessed as reduction in measured protein incubated for 48 hrs by SRB assay. It is filed as functional. The following applies: MOLT-4, 48 h, read-out: LC50 (the source's name). An outline of the steps: as §1
In series [5] the test system is MOLT-4. Kind of series: Therapeutic index, ratio of LC50 for human MOLT4 cells to GI50 for human MOLT4 cells. It is filed as functional. The essentials:
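NCI-60 panel screen using five-dose response curves, each value an average of 2 experiments. […] The therapeutic index is calculated as LC50/GI50 for the same cell line.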

The target of series [6] is Epidermal growth factor receptor (Homo sapiens, UniProt P00533, E746-A750DEL). Kind of series: Binding affinity to human partial length EGFR E746-A750 deletion mutant expressed in bacterial expression system by KinomeScan assay. An outline of the steps:
(§2)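 Competition binding against an immobilized active-site-directed ligand. Bound kinase is quantified by qPCR of its DNA tag. Kd values come from duplicate 11-point dose-response curves.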

The target of series [7] is T1, Epidermal growth factor receptor. Kind of series: Binding affinity to human partial length wild type EGFR (R669 to V1011 residues) expressed in bacterial expression system by kinomescan assay. An outline of the steps: as §2
Series [8] has as its target Epidermal growth factor receptor (Homo sapiens, UniProt P00533, L747-T751DEL). Kind of series: Binding affinity to human partial length EGFR L747-T751del/Sins mutant expressed in bacterial expression system by KinomeScan assay. An outline of the steps:
as §2

The target in another series is Cytochrome P450 2B6 (Homo sapiens, UniProt P20813). Kind of series: Inhibition of CYP2B6 (unknown origin). It is filed as ADME.
Chain of Cytochrome P450 2B6 (P20813 whole entry): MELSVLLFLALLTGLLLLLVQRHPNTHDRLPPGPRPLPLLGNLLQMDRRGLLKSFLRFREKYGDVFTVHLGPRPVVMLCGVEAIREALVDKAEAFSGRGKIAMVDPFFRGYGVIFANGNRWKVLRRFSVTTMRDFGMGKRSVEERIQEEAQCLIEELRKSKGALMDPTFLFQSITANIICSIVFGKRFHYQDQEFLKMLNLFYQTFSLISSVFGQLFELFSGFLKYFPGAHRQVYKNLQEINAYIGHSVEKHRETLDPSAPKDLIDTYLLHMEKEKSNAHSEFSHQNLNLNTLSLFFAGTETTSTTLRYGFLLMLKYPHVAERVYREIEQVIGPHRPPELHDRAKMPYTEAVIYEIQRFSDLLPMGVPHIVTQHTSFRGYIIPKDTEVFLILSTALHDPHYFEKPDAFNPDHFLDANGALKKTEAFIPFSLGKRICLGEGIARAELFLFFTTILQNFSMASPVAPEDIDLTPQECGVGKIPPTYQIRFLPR
A further series addresses Cytochrome P450 2C8 (Homo sapiens, UniProt P10632). Kind of series: Inhibition of CYP2C8 (unknown origin). Type of series: ADME.
In the next series the target is Cytochrome P450 2C19 (Homo sapiens, UniProt P33261). Kind of series: Inhibition of CYP2C19 (unknown origin). It is filed as ADME.
Chain of Cytochrome P450 2C19 (P33261 whole entry): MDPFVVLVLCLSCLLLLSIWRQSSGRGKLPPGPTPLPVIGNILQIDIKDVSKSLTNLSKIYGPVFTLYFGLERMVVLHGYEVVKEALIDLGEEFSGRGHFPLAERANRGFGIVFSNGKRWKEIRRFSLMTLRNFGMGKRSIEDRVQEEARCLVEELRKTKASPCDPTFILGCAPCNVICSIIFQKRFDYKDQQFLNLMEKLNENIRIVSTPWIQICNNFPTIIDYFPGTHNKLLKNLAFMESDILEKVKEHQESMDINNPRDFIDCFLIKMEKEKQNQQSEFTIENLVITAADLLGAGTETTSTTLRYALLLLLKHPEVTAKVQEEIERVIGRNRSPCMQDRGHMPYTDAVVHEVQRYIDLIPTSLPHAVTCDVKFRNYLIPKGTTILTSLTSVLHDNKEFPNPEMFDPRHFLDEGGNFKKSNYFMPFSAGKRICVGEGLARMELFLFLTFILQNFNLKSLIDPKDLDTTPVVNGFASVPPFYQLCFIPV
In a further series the target is Cytochrome P450 2D6 (Homo sapiens, UniProt P10635). Kind of series: Inhibition of CYP2D6 (unknown origin). Type of series: ADME.
Series [9] can be described thus: Half life in human liver microsomes. It is filed as ADME, Microsome.

T1 sequence (P00533 whole entry): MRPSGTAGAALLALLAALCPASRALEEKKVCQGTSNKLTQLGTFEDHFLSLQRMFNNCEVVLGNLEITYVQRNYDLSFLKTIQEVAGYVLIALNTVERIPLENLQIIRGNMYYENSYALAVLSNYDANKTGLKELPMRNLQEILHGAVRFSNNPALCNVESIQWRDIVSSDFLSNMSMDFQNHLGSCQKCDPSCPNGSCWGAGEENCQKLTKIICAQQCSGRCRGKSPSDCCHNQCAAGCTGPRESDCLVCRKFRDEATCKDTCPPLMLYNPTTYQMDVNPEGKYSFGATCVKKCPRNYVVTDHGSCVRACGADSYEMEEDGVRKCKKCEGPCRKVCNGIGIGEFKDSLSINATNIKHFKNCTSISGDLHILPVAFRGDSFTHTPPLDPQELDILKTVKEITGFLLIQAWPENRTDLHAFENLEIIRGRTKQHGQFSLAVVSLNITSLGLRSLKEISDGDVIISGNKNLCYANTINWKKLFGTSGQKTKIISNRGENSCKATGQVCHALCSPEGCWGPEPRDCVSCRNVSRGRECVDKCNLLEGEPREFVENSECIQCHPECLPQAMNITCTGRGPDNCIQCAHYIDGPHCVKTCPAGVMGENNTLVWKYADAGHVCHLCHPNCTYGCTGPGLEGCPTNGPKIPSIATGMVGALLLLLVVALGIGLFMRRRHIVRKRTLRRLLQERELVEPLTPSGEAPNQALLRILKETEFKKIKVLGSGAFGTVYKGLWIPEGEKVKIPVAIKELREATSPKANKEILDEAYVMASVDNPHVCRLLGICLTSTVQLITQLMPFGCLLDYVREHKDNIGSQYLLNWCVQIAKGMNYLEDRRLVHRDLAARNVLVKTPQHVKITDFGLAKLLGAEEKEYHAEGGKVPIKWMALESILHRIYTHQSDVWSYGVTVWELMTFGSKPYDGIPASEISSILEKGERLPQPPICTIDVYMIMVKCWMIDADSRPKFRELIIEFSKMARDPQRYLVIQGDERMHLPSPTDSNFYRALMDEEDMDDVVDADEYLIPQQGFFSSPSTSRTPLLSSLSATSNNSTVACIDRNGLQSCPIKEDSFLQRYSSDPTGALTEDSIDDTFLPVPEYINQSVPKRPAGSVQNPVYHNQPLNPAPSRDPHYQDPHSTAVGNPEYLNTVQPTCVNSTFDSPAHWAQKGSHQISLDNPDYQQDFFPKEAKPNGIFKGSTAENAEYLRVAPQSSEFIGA
Chain of Epidermal growth factor receptor (Homo sapiens, UniProt P00533, L747-T751DEL) (P00533 whole entry L747-T751del, looked up): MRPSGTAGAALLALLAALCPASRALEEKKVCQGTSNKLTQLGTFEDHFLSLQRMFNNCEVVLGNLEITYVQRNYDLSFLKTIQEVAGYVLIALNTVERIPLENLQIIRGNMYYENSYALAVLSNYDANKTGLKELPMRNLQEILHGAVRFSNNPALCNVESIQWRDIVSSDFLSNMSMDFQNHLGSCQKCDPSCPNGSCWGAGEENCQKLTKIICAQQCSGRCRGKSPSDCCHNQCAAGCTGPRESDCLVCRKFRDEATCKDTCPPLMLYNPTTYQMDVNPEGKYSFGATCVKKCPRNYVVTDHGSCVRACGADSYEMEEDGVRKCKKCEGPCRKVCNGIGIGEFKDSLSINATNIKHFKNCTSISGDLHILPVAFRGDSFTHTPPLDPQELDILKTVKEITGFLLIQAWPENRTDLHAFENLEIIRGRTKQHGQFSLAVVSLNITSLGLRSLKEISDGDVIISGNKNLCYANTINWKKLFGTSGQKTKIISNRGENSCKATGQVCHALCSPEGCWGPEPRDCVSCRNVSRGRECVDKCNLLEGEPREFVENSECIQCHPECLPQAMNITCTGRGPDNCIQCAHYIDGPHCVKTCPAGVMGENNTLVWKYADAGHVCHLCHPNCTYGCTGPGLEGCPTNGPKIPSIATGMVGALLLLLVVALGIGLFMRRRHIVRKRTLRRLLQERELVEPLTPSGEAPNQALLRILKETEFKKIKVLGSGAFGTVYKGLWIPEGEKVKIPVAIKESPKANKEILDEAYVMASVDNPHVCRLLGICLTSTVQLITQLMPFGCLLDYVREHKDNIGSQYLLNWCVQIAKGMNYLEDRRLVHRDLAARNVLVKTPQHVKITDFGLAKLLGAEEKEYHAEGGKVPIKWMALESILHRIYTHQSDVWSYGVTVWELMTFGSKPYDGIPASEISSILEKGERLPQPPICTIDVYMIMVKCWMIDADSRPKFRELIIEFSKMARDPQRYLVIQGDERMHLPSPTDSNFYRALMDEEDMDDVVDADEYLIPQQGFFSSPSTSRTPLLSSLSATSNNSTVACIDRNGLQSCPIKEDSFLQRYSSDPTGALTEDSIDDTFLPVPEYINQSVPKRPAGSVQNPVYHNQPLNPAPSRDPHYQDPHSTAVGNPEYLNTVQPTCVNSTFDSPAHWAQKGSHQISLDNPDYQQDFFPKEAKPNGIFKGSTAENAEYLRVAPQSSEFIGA
Chain of Cytochrome P450 2C8 (P10632 whole entry): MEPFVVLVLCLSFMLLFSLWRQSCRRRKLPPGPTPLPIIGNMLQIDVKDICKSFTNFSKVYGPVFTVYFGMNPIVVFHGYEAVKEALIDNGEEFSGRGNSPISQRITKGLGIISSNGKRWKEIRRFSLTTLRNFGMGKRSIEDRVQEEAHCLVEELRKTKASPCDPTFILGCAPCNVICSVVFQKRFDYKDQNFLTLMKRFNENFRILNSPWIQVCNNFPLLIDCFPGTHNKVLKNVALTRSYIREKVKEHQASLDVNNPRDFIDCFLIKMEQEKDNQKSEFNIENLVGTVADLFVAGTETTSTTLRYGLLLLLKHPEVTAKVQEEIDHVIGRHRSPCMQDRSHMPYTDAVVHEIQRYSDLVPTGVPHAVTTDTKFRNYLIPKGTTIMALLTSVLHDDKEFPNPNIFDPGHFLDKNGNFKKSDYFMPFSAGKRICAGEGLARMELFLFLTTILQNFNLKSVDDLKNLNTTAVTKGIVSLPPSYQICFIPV
Chain of Epidermal growth factor receptor (Homo sapiens, UniProt P00533, E746-A750DEL) (P00533 whole entry E746-A750del, looked up): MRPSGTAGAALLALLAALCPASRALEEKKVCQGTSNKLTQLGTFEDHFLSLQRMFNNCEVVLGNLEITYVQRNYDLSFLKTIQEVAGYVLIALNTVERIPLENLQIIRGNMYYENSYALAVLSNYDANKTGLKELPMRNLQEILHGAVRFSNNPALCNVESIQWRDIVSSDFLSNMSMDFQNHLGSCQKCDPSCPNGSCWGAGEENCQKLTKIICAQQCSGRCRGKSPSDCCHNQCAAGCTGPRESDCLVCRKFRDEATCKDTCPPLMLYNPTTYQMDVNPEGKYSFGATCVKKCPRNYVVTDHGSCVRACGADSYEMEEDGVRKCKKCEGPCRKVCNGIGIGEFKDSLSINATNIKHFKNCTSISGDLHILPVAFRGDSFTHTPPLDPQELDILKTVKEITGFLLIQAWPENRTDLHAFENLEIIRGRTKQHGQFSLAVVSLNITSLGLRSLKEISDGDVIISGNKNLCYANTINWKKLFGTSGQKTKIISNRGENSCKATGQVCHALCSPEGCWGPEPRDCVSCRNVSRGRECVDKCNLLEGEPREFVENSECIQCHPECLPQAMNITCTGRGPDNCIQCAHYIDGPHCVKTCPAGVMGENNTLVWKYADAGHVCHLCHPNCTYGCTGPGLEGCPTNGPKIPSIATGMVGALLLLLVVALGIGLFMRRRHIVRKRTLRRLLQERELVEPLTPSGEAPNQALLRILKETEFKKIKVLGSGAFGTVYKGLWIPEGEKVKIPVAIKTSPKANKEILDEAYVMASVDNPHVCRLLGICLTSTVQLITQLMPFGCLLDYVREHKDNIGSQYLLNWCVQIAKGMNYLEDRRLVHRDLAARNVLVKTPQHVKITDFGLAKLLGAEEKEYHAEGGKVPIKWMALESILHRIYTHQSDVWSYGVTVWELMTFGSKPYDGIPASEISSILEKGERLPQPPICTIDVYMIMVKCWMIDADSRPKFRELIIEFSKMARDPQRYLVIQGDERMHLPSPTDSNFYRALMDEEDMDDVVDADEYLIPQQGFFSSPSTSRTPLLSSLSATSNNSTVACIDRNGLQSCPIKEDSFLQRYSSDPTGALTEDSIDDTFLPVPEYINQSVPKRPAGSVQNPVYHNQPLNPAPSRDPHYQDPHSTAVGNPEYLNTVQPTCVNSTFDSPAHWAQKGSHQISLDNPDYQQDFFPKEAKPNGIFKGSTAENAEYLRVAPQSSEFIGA

`CCOc1cc2ncc(C#N)c(Nc3ccc(OCc4cccc(F)c4)c(Cl)c3)c2cc1NC(=O)CC1CCSS1` (stereo not given): the IC50 in series [1] was 120 nM; against Cytochrome P450 2B6 it was > 50000 nM; against Cytochrome P450 2C8 it was > 50000 nM; on Cytochrome P450 2C19, > 50000 nM; against Cytochrome P450 2D6, > 50000 nM. In addition, the GI50 in the series on A549 amounted to 540 nM; with NCI-H460 [2] it was 470 nM. For the same compound, the CC50 was > 25000 nM in the series with NCI-H322M, 1950 nM in the series with NCI-H460 [3] and > 25000 nM in the series with MOLT-4 [4]. Besides, the TI in the series on MOLT-4 [5] was >156. The Kd was found to be 48 nM in series [6], 120 nM in [7] and 13 nM in [8]. In addition, the half-life in [9] is 1.43 h.
